In series [1] the test system is HeLa. The series is described as follows: Induction of interphase microtubule bundling in human HeLa cells at 3.5 uM after 18 hrs by indirect immunofluorescence analysis. In kind it is cell-based.
Series [2] relates to HeLa. The series is described as follows: Cell cycle arrest in human HeLa cells assessed as accumulation of cells at G2/M phase at 3.5 uM after 18 hrs by flow cytometric analysis. It is filed as functional, cell-based. In short, it runs like this: (§1)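 DNA stained with propidium iodide (Krishan's reagent); DNA content measured by flow cytometry and plotted as PI intensity vs events.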
(In general: Flow cytometry measures light scatter and fluorescence of single cells or particles in a stream.)

For series [3], the system named is HeLa. The series is described as follows: Antiproliferative activity against human HeLa cells after 48 hrs by SRB assay. In kind it is functional, cell-based. Put shortly:
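HeLa cells grown in BME with 10% FBS and 50 µg/ml gentamicin, drug-treated 48 h, proliferation read by SRB assay.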
For orientation: The SRB assay estimates cell density from bound dye.

The nature of series [4]: Antitumor activity against mouse 16/C cells allografted in mouse B6C3F1 assessed as decrease in tumor mass at 56 mg/kg, iv administered on days 1,4,6 and day 8 or 9 relative to control. In kind it is functional. In short, it runs like this:
(§2)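 Female B6C3F1 mice (mean 19.3 ± 1.0 g) carried bilateral s.c. Mammary 16/C tumor fragments implanted day 0, 5 mice/group. […] All were given IV in 0.2 ml. Tumor mass = L×W²/2, measured 2–3 times weekly. %T/C = treated/control median mass, zeros included, taken when control tumors reach ~700–1200 mg.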

Series [5] is described as follows: Antitumor activity against mouse 16/C cells allografted in mouse B6C3F1 assessed as decrease in tumor mass at 40 mg/kg, iv administered on days 1,4,6 and day 8 or 9 relative to control. In kind it is functional. In short, it runs like this:
as §2

Series [6] in a line: Antitumor activity against mouse 16/C cells allografted in mouse B6C3F1 assessed as delay in tumor growth at 56 mg/kg, iv administered on days 1,4,6 and day 8 or 9 relative to control. It is filed as functional. In short, it runs like this: (§3)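 Mammary 16/C fragments implanted s.c. bilaterally in female B6C3F1 mice on day 0, 5 mice/group, IV dosing in 0.2 ml. Tumors measured 2–3 times weekly. T-C = median days for treated vs control tumors to reach 1000 mg. Gross log cell kill = (T-C)/3.32×Td, with Td the doubling time from a log-linear fit of control tumor growth.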

Series [7] in a line: Antitumor activity against mouse 16/C cells allografted in mouse B6C3F1 assessed as delay in tumor growth at 40 mg/kg, iv administered on days 1,4,6 and day 8 or 9 relative to control. It is filed as functional. In short, it runs like this:
as §3

A short description of series [8]: Antitumor activity against mouse 16/C cells allografted in mouse B6C3F1 assessed as gross log cell killing at 56 mg/kg, iv administered on days 1,4,6 and day 8 or 9 relative to control. It is filed as functional. Put shortly: (§4)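 Mammary 16/C tumor fragments implanted bilaterally s.c. in female B6C3F1 mice on day 0, 5 mice/group. Taccalonolides in 50% DMSO:50% Cremophor stock, diluted with sterile water, given i.v. in 0.2 ml on days 1, 4, 6, plus one dose 2–3 days later (A, N) or further doses days 8, 9, 11 (E). Tumor mass = length × width²/2, measured 2–3 times weekly. Gross log cell kill = (T-C)/3.32 × Td, with T-C the days to 1000 mg.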

A short description of series [9]: Antitumor activity against mouse 16/C cells allografted in mouse B6C3F1 assessed as gross log cell killing at 40 mg/kg, iv administered on days 1,4,6 and day 8 or 9 relative to control. In kind it is functional. Put shortly: as §4
Series [10] relates to Mus musculus. Put plainly: Toxicity in B6C3F1 mouse allografted with mouse 16/C cells assessed as mean body weight loss at 56 mg/kg, iv administered on days 1,4,6 and day 8 or 9 (reference value: -2.2%). In kind it is organism-based. Details: dose 56 mg/kg, route intravenous. The note with it: in vivo.
Series [11] has as its system Mus musculus. Put plainly: Toxicity in B6C3F1 mouse allografted with mouse 16/C cells assessed as mean body weight loss at 40 mg/kg, iv administered on days 1,4,6 and day 8 or 9 (reference value: -2.2%). In kind it is organism-based. Details: dose 40 mg/kg, route intravenous. As to conditions: in vivo.
In series [12] the test system is HeLa. The series is described as follows: Inhibition of beta tubulin in human HeLa cells assessed asultiple abnormal mitotic spindle formation at 3.5 uM after 18 hrs by immunofluorescence analysis. It is filed as cell-based.
Series [13] is described as follows: Toxicity in B6C3F1 mouse allografted with mouse 16/C cells assessed as lethality at 56 mg/kg, iv. In kind it is organism-based. More on the design: dose 56 mg/kg, route intravenous. The note with it: in vivo, read-out: Activity.
For series [14], the system named is HeLa. The series is described as follows: Induction of interphase microtubule bundling in human HeLa cells at 1.3 uM after 18 hrs by indirect immunofluorescence. In kind it is cell-based.
Series [15] relates to HeLa. The series is described as follows: Cell cycle arrest in human HeLa cells assessed as accumulation of cells at G2/M phase at 1.3 uM after 18 hrs by flow cytometric analysis. It is filed as functional, cell-based. In short, it runs like this:
as §1

Series [16] can be described thus: Antitumor activity against mouse 16/C cells allografted in mouse B6C3F1 assessed as decrease in tumor mass at 36 mg/kg, iv administered on days 1,4,6 and day 8 or 9 relative to control. It is filed as functional. Put shortly:
as §2

The nature of series [17]: Antitumor activity against mouse 16/C cells allografted in mouse B6C3F1 assessed as decrease in tumor mass at 20 mg/kg, iv administered on days 1,4,6 and day 8 or 9 relative to control. In kind it is functional. In short, it runs like this: as §2
Series [18] in a line: Antitumor activity against mouse 16/C cells allografted in mouse B6C3F1 assessed as delay in tumor growth at 36 mg/kg, iv administered on days 1,4,6 and day 8 or 9 relative to control. It is filed as functional. In short, it runs like this:
as §3

A short description of series [19]: Antitumor activity against mouse 16/C cells allografted in mouse B6C3F1 assessed as delay in tumor growth at 20 mg/kg, iv administered on days 1,4,6 and day 8 or 9 relative to control. It is filed as functional. In short, it runs like this:
as §3

Series [20] in a line: Antitumor activity against mouse 16/C cells allografted in mouse B6C3F1 assessed as gross log cell killing at 36 mg/kg, iv administered on days 1,4,6 and day 8 or 9 relative to control. In kind it is functional. Put shortly:
as §4

Series [21] in a line: Antitumor activity against mouse 16/C cells allografted in mouse B6C3F1 assessed as gross log cell killing at 20 mg/kg, iv administered on days 1,4,6 and day 8 or 9 relative to control. In kind it is functional. Put shortly: as §4
For series [22], the system named is Mus musculus. The series is described as follows: Toxicity in B6C3F1 mouse allografted with mouse 16/C cells assessed as mean body weight loss at 36 mg/kg, iv administered on days 1,4,6 and day 8 or 9 (reference value: -2.2%). The note with it: in vivo. More on the design: dose 36 mg/kg, route intravenous. It is filed as organism-based.
The test system of series [23] is Mus musculus. Put plainly: Toxicity in B6C3F1 mouse allografted with mouse 16/C cells assessed as mean body weight loss at 20 mg/kg, iv administered on days 1,4,6 and day 8 or 9 (reference value: -2.2%). In kind it is organism-based. Details: dose 20 mg/kg, route intravenous. The note with it: in vivo.
A short description of series [24]: Toxicity in B6C3F1 mouse allografted with mouse 16/C cells assessed as lethality at 20 mg/kg, iv administered on days 1,4,6 and day 8 or 9 measured after 12 days relative to control. It is filed as organism-based. More on the design: dose 20 mg/kg, route intravenous. As to conditions: in vivo, read-out: Activity. In short, it runs like this:
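Female B6C3F1 mice, 5 per group, bore bilateral s.c. Mammary 16/C fragments. Taccalonolides in DMSO:Cremophor diluted with water were given i.v. on days 1, 4, 6 plus a later dose (A, N) or days 8, 9, 11 (E). Mice were weighed and observed daily, and lethality was recorded per group.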

For series [25], the system named is HeLa. Put plainly: Inhibition of beta tubulin in human HeLa cells assessed asultiple abnormal mitotic spindle formation at 1.3 uM after 18 hrs by immunofluorescence analysis. It is filed as cell-based.

Calls of active or inactive are those of the source. No cut-off for these calls is given here.

As a reminder, the IC50 is the concentration that gives 50% inhibition. Low values mean greater potency in that assay, high ones weaker potency in that assay. For orientation: T/C means the result in the treated group divided by that in the control group, in per cent.

Consider `CC(=O)O[C@@H]1[C@H]2[C@H]3[C@H]([C@H](OC(C)=O)[C@H](OC(C)=O)[C@]2(C)[C@@H]2[C@@H]1[C@]1(C)C(=C[C@H]2C)OC(=O)[C@@]1(C)O)[C@]1(C)[C@H](C[C@@H]2O[C@@H]2[C@@H]1OC(C)=O)C(=O)[C@@H]3O` [TACCALONOLIDE A], for which the result in the series with HeLa [1] and in the series with HeLa [2] was Active. Further, the IC50 with HeLa [3] was determined as 594 nM. Moreover, the T/C was determined as 0% in series [4] and 24% in series [5]. Also, the Time in [6] amounted to 16 days; in series [7], 4 days. Besides, the LCK in series [8] worked out at 4; in series [9], 1. Further, the Activity in the series on Mus musculus [10] is -16.7%; in the series with Mus musculus [11], -6.3%. Moreover, the inhibition entry in the series with HeLa [12] is “Active”. For the same molecule, the mortality in series [13] is 20%.

In the case of `CC(=O)O[C@H]1C[C@H]2[C@H]([C@@H]3[C@@H](O)[C@@H]4[C@H]([C@H](C)C=C5OC(=O)[C@@](C)(O)[C@@]54C)[C@]31C)[C@@H](O)C(=O)[C@H]1C[C@@H]3O[C@@H]3[C@H](OC(C)=O)[C@@]12C` [TACCALONOLIDE N], the outcome with HeLa [14] and in the series on HeLa [15] was Active. Also, in the series on HeLa [3], the IC50 is 247 nM. Also, the figures for the T/C in [16] and in series [17] were 0% and 43%, respectively. Moreover, the Time was 5 days in series [18] and 1 days in [19]. Moreover, the values for the LCK in series [20] and in [21] were 1.25 and 0.25, respectively. The Activity is reported as -8.2% in the series on Mus musculus [22] and -2.1% with Mus musculus [23]. The mortality at 288 h in series [24] is 0%. The inhibition entry in the series on HeLa [25] was “Active”.
